In ChEMBL document CHEMBL4513216, “Probing the Open Global Health Chemical Diversity Library for Multistage-Active Starting Points for Next-Generation Antimalarials” (ACS Infect Dis, 2020):

Assay: Toxicity liver stage against HepG2, at 10uM
Format: cell-based
Design: test concentration 10 uM, cell line HepG2-A16-CD81EGFP
Details: human, HepG2-A16-CD81EGFP cells; read-out: INHIBITION
Procedure, shortened: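 Uninfected HepG2-A16-CD81EGFP cells, 3 × 10^3 per well, 1536-well, plated on prespotted compound at 10 μM final, parasite-free screening media added to match infected plates; puromycin 10 μM positive, DMSO 0.5% negative; run in parallel with 48 h PbLuc assay at 37 °C, 5% CO2; viability by CellTiter-Glo luminescence, normalized to controls.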

SMILES | cytotoxicity at 10 µM
CNc1ncccc1C(=O)N1CCN(C)C2(CCN(C)CC2)C1 | 7.16%
COc1ccc(CN2CCc3nc4ccsc4c(=O)n3CC2)c(C)c1C | 67.3%
CC(=O)N1CCC(c2ccnc(Nc3cncnc3)n2)CC1 | -33.2%
Cc1cc(-c2cnc(N3CCOCC3)nc2-c2ccc(C)s2)on1 | -5.72%
COc1cc(Cl)c(C)cc1-n1nnc(C(=O)O)c1C | -8.29%
Cc1ccc(-n2cc(C(=O)N3CCCC(n4cccn4)C3)nn2)cc1 (stereo not given) | -20.3%
COc1ccc(Br)cc1CC(=O)N1CCCC1 | -2.69%
CCCn1c(C)c(CC(=O)NCCC(N)=O)c2c1CC(C)(C)CC2=O | 9.36%
O=C(CCN1CCOCC1)NC1CCCN(CC2CCCCC2)C1 (stereo not given) | 1.64%
Cc1cc(C)c2c(N3CCC(C(=O)N4CCCC4)CC3)ncnc2n1 | -0.218%
COc1ccc(C(=O)N2CC(=O)N(C3CCC3)CC(O)C2)c(OC)c1 (stereo not given) | -0.373%
CCN(Cc1cccc(C(=O)Nc2cn(C)nn2)c1)[C@H]1COC[C@@H]1O | -2.77%
CC(C)CN1CCc2[nH]cnc2C12CCN(C(=O)c1ccccn1)CC2 | -11.6%
COC[C@@H]1CC[C@H]2[C@H](CCN2S(=O)(=O)c2cccc(C)c2)O1 | 3.29%
CCSc1ccc(C(=O)Nc2c(C)nn(C(C)C)c2C)cn1 | -24.4%
O=c1cc(CN2CCCC2)nc2n1CCCN(S(=O)(=O)C1CC1)C2 | -3.56%
COCC(=O)N1CCC(c2ccc(OC)cc2)C1 (stereo not given) | 1.81%
CCc1cnc(N)nc1NCc1ccc(OC)c(OC)c1 | 3.48%
Cc1ccc(CN2CCC3(CC(C(=O)NCC4CC4)=NO3)C2)cc1C (stereo not given) | 3.84%
Cc1nnc(CN2C[C@@H]3CC[C@H]2CN(C2Cc4ccccc4C2)C3)o1 | -1.06%
CC(C)(C)CC(=O)NCCCn1cncn1 | -4.34%
Cc1cnccc1CN1Cc2ccccc2OC2(CCC(CO)CC2)C1 (stereo not given) | -8.83%

SMILES | cytotoxicity at 10 µM
COc1ccc2c(c1)CC(C(=O)N(C)Cc1noc3c1CCCC3)CO2 (stereo not given) | -0.551%
CC(C)Cc1nc(CN(C)c2cc(C(C)C)nc3ccnn23)no1 | 3.61%
CCc1nnsc1C(=O)N1CCOC(c2nc(C)n[nH]2)C1 (stereo not given) | -6.45%
O=C(CCc1ccccc1)N1C[C@H]2CCN[C@H]2C1 | -4.22%
COc1ccc2c(c1)NC(C1CCN(C(=O)C3CC3)CC1)NS2(=O)=O (stereo not given) | 0.0454%
O=C(NCCNC1CCN(c2nccs2)CC1)c1cccs1 | 5.73%
COc1ncccc1CN1Cc2nnn(C)c2C(COCC2CC2)C1 (stereo not given) | 12.4%
CN(CCOc1cccc(CNS(C)(=O)=O)c1)C1CCOCC1 | 2.37%
CCC(=O)N1CCC(c2ncc(C(=O)Nc3ccccc3)c(C)n2)C1 (stereo not given) | 6.96%
Cc1ncc(CNC(=O)N(C)Cc2ccc([S+](C)[O-])cc2)s1 (stereo not given) | 9.35%
CC[C@@H]1N(Cc2ccc(C)s2)CCC[C@]12CCC(=O)N2C | 4.94%
COc1ccc(Cl)cc1CCNC(=O)NCc1ccncc1 | 2.53%
COc1ccc(CN2CCc3sccc3C2C)cc1CN1CCOCC1 (stereo not given) | -0.782%
O=S(=O)(Nc1nccs1)c1cc(Cl)cc2c1OCC2 | -2.19%
Cc1n[nH]c(C)c1NC(=O)CN1CCCC1c1c(C)nn(C)c1C (stereo not given) | -19.2%
CCCc1cc(C(=O)NC(c2ccccc2)c2n[nH]c(C)n2)[nH]n1 (stereo not given) | 2.99%
COCC[C@]1(O)CCN(Cc2nc(C(C)C)cs2)C[C@H]1C | -6.26%
CCC(C)CS(=O)(=O)NC(=O)C1CC1 (stereo not given) | -4.69%
COCCc1noc(CN(C)C(=O)C(C)N2CCc3ccccc3C2)n1 (stereo not given) | -0.262%
COc1nn(C)c2c1CCCN(C(=O)COc1ccccc1)C2 | 3.91%
O=C1CC(NCc2ncc[nH]2)CN1CCc1cccc(Cl)c1 (stereo not given) | -0.745%
c1coc(CN2Cc3nccn3CC(Cn3cncn3)C2)c1 (stereo not given) | -7.18%

SMILES | cytotoxicity at 10 µM
NC(=O)CCn1ccc(NCc2cc(F)ccc2Br)n1 | -1.91%
COC(=O)c1sc(NCc2ccc(N3CCC(O)CC3)c(F)c2)nc1Cl | 44.5%
CS(=O)(=O)N[C@@H]1CN(C(=O)c2cc3ccccc3s2)C[C@H]1O | -0.378%
CC1CCN(S(=O)(=O)NCC2CCOc3ccccc3C2)CC1 (stereo not given) | -1.25%
OC[C@@H]1CCCN1c1ccc(-c2nc(CCc3ccccc3)no2)cn1 | -0.134%
Cc1ccc(CNc2nc(O)cc(C3CC(=O)N(C)C3)n2)cc1 (stereo not given) | -17.8%
CCN(CC)CCSc1nnc(N2CCN(c3ccccc3)CC2)s1 | -21.9%
CC(C)N(C)S(=O)(=O)c1ccc2c(c1)CCN(C(=O)c1cccnn1)C2 | -1.22%
Cc1cncc(NC(=O)c2ccc(CN3CCC(CO)CC3)cc2)c1 | 19%
O=C(c1ccncc1)N1C[C@@H](OCc2cccnc2)[C@H]2OCCC[C@H]21 | 0.866%
COCC(O)CN(C)C(=O)c1cccc(-c2csc(C)n2)c1 (stereo not given) | -3.04%
COCC(=O)N1CC(c2ccnc(Nc3ccc(C)cn3)n2)C1 | -30.9%
NC(=O)c1ccc(OCCCN2CCC3(CC2)OCCCC3O)cc1 (stereo not given) | -1.18%
O=C(C(CNCc1ccsc1)c1ccccc1)N1CCOCC1 (stereo not given) | -7.32%
O=C(c1cn(-c2ccccc2Cl)nn1)N1CCN(CCO)CC1 | -2.88%
COC[C@@H]1CCC[C@]12CN(S(=O)(=O)c1cccs1)CCO2 | -5.73%
O=C(NCc1cc(O)ncn1)C1CCOc2ccccc2C1 (stereo not given) | -6.01%
CC(C)c1cc(C(=O)N2CCCC(n3cncn3)C2)n[nH]1 (stereo not given) | -11.9%
CN(CC(=O)N(C)C1CCCCC1)Cc1nc2ccccc2c(=O)[nH]1 | 2.26%
Cc1cc(NC(C)C(=O)N2CCN(c3ncccn3)CC2)ccc1F (stereo not given) | 7.77%
CC(O)(CNC(=O)c1cccnc1-n1cccn1)c1ccco1 (stereo not given) | 3.09%
CS(=O)(=O)NCCC1CCCCN1C(=O)NCCc1ccccc1 (stereo not given) | -6%

SMILES | cytotoxicity at 10 µM
Cc1ccc(CN2CC[C@H]3[C@H]2CCN3S(=O)(=O)C2CC2)s1 | 7.74%
NC(=O)CC1CCCCN1C(=O)Cc1cccc(Br)c1 (stereo not given) | 1.77%
COc1ncc(NS(=O)(=O)c2cccc(C)c2)c(OC)n1 | 10.4%
O=C(COCC(F)(F)F)Nc1nncs1 | 5.79%
O=S(=O)(NC1CCCN(c2ncccn2)C1)N1CCCCCC1 (stereo not given) | 12.7%
Cc1nc(CNc2cccc(Cl)c2Cl)cs1 | 11.4%
Cc1noc(C)c1CNC(=O)C1(NS(C)(=O)=O)CCCCC1 | 6.55%
OCC1CCCN1c1cc(NCCNc2ccccn2)ncn1 (stereo not given) | -20.1%
COCC(=O)NC[C@H]1C[C@@H]2CCN1C[C@@H]2c1cc(-c2cccs2)nn1C | 1.23%
CCOCC1CN(Cc2cnn(C)c2)Cc2ncn(CC3CC3)c21 (stereo not given) | 2.21%
Cc1cnc(C(=O)NCC2CCOc3ccccc3C2)cn1 (stereo not given) | 5.06%
Cc1cc(C)c(CNC(=O)N(C)Cc2ccc3c(c2)OCO3)c(=O)[nH]1 | -5.53%
CC(NC(=O)NCCc1nc(C(F)(F)F)cs1)C(=O)N(C)C (stereo not given) | 5.04%
Cc1noc(C(C)C)c1C(=O)NCC1CCN(c2ccccc2)C1 (stereo not given) | -11.8%
Cc1nc(NC(C)C)nc2c1CN(Cc1nccn1C)CC2 | 8.13%
CC(C)c1cccc(N2CCCC3(CCC(=O)N(C4CC4)C3)C2)n1 (stereo not given) | -5.01%
O=C1COC2(COCCN(c3ccccn3)C2)CN1c1cccc(F)c1 (stereo not given) | -103%
CC(C)n1ccnc1C1CCN(C(=O)c2ccccc2)CC1 | -10.9%
COCC(O)CN1CCC(=O)N(Cc2ccccc2)Cc2ccccc21 (stereo not given) | 1.19%
Cc1nc(C2CCCN2CCCS(N)(=O)=O)no1 (stereo not given) | -10.3%
Cc1cc(NC(=O)NC2CCCc3c2cnn3CCO)n(C)n1 (stereo not given) | -15.7%
COc1ccc(F)c(F)c1CN1CCN(CC(C)C)C(=O)C1C (stereo not given) | -6.29%

SMILES | cytotoxicity at 10 µM
CCn1ncc2c1C(COC)CN(Cc1cccnc1)C2 (stereo not given) | 0.588%
CN(CCc1ncnn1C1Cc2ccccc2C1)C1CCS(=O)(=O)C1 (stereo not given) | -3.54%
CO[C@H]1CN(Cc2ccccc2F)[C@@H]2CCCO[C@H]12 | -0.0925%
Cc1cccc(N2CC3(COCCN(c4ccncn4)C3)OCC2=O)c1 (stereo not given) | -105%
CNC(=O)C1CC(=O)N(c2cccc(F)c2)C1 (stereo not given) | 4.61%
O=C(CCN1CCCO1)N1CC[C@@H](CNC(=O)N2CCCC2)[C@H](O)C1 | 0.275%
CSc1ncccc1C(=O)N1CCC(c2nc3c(C)cccc3[nH]2)CC1 | -20%
COCCN1CCC(C(=O)N(C)CCOc2ccc(C)cc2Cl)C1 (stereo not given) | 13.4%
COc1ccc(F)cc1S(=O)(=O)NCCn1cnc(C)cc1=O | -6.49%
c1cncc(OC[C@@H]2CCC[C@@]23CN(Cc2nccs2)CCO3)c1 | -63.3%
Cc1ccc(-n2ncc(C(=O)NC3CC(C)(C)NC(C)(C)C3)c2N)cc1 | -4.2%
Cc1cnn(C2CCCN(C(=O)Cc3ccc(-n4cccn4)cc3)C2)c1 (stereo not given) | 2.55%
CN(Cc1cc(C(C)(C)C)n[nH]1)C(=O)c1c[nH]nc1-c1cccc(F)c1 | -3.39%
COc1c(C2CCCN2C(=O)c2cnn(C)c2C2CC2)c(C)nn1C (stereo not given) | -2.43%
CC(C)C1CN(C(=O)c2nccnc2N)CCS1 (stereo not given) | -8.54%
CC1CCCCN1CCNC(=O)c1ccn(-c2ccc(F)cc2)n1 (stereo not given) | -1.91%
CCn1ncc(CN2C[C@@H]3CCCN3C[C@H]2CCSC)c1C | -19.1%
CCCc1cc(C(=O)NCCCC(=O)N2Cc3ccccc3C2)[nH]n1 | 8.81%
O=C(C1CCOC1)N1C[C@@H]2CCN(C(=O)c3cscn3)[C@@H]2C1 (stereo not given in full) | -2.85%
NC(=O)CCn1nnc(-c2cc3ccccc3o2)n1 | 4.56%
O=C(NC(Cc1ccsc1)c1nccs1)C1CCOCC1 (stereo not given) | 1.9%
O=C(N[C@]12CC1CN(C(=O)c1ccco1)C2)c1cccc(F)c1 (stereo not given in full) | -15.3%
